# Experimental data pooled from the literature.
# Protocols differ between the studies behind these lines.
# Target: Cyclin-dependent kinase 18 (CDK18, Homo sapiens, UniProt Q07002)
SMILES,assay,conditions,remaining binding
C[C@H]1CCN(c2nccc(-c3cnn4ncccc34)n2)C1,binding,1 µM,100%
NS(=O)(=O)c1cc(NC(=O)C2(c3ccccc3Cl)CC2)ccc1Oc1cccc(Cl)c1,"cell-free assay, competition with immobilised ligand",1 µM,69%
FC(F)(F)Oc1cccc(-c2cnc3ccc(-c4ccncc4)nn23)c1,"cell-free assay, competition with immobilised ligand",5 µM,46%
O=c1nc(-c2ccccn2)sc2ccccc12,"binding, competition with immobilised ligand",1 µM,94%
COc1cnc(Nc2cccc(S(N)(=O)=O)c2)nc1N1CCN(c2ccccc2)C(=O)C1,"binding, competition with immobilised ligand",1 µM,100%
COc1ccnn2ncc(-c3ccnc(N(C)C)n3)c12,binding,1 µM,100%
O=C(c1ccc(Nc2ncc(Cl)c(-c3ccc(Cl)s3)n2)cc1)N1CCC(N2CCCC2)CC1,"binding, competition with immobilised ligand",1 µM,43%
CCN1CCN(Cc2ccc(C(=O)Nc3ccc(C)c(Oc4ccc5c(c4)CC(=O)N5)c3)cc2C(F)(F)F)CC1,"binding, competition with immobilised ligand",1 µM,100%
N[C@H]1CCN(c2nccc(-c3cnn4ncccc34)n2)C1,binding,1 µM,100%
CN1CCN(c2ccc(Nc3nccc(-c4cccc([N+](=O)[O-])c4)n3)cc2C(F)(F)F)CC1,binding,10 µM,56%
c1cncc(-c2cccc(Nc3nccc(NC4CCCCC4)n3)c2)c1,"binding, competition with immobilised ligand",10 µM,100%
O=C(c1ccc(Nc2nccc(-c3cc4ccccc4s3)n2)cc1)N1CCC(N2CCCC2)CC1,"binding, competition with immobilised ligand",1 µM,100%
NS(=O)(=O)c1cc(NC(=O)Cc2ccccc2)ccc1Oc1cccc(Cl)c1,"cell-free assay, competition with immobilised ligand",1 µM,100%
CN(CCCC(F)(F)F)c1nccc(-c2cnn3ncccc23)n1,binding,1 µM,52%
CCOC(=O)c1cc2cc(-c3cc(C(=O)NCc4ccc(C(=O)O)cc4)nn3C)ccc2[nH]1,"cell-free assay, competition with immobilised ligand",0.1 µM,100%
CC1CCCN1c1nccc(-c2cnn3ncccc23)n1 (centres unmarked),binding,1 µM,100%
O=C(Nc1ccc(Oc2ccc(F)cc2)cc1)N1CCc2ncccc2[C@H]1c1ccc(F)cc1,"cell-free assay, competition with immobilised ligand",1 µM,98%
Cc1cnc(Nc2ccc(C(=O)N3CCC(N4CCCC4)CC3)cc2)nc1-c1cc2ccccc2s1,"binding, competition with immobilised ligand",1 µM,100%
CNC(=O)Nc1ccc2c(c1)[C@@]1(CC2)OC(=O)N(CC(=O)N(Cc2ccc(F)cc2)[C@@H](C)C(F)(F)F)C1=O,"cell-free assay, competition with immobilised ligand",1 µM,100%
O=C(NCC1CCOCC1)c1n[nH]cc1NC(=O)c1c(F)cccc1F,"binding, competition with immobilised ligand",1 µM,86%
CCC(=N\O)/C(C)=C/c1ccc(F)cc1,"cell-free assay, competition with immobilised ligand",1 µM,89%
c1cnn2ncc(-c3ccnc(N4CCC45COC5)n3)c2c1,binding,1 µM,98%
COc1cnc(Nc2cccc(S(N)(=O)=O)c2)nc1N1CCN(c2ccccc2)CC1,"binding, competition with immobilised ligand",1 µM,98%
